In ChEMBL document CHEMBL4020787, “Lodopyridones B and C from a marine sediment-derived bacterium Saccharomonospora sp” (Bioorg Med Chem Lett, 2017):
Calls of active or inactive are those of the source. The calls are words filed in the database; no cut-off is given here.

Tests used:
[1] = target: Beta-secretase 1 (Homo sapiens) (UniProt P56817); assay: Inhibition of BACE1 (unknown origin) at 100 uM using Rh-EVNLDAEFK-Quencher as substrate after 60 mins by fluorescence spectroscopy relative to control
Chain of Beta-secretase 1 (Homo sapiens) (P56817 whole entry): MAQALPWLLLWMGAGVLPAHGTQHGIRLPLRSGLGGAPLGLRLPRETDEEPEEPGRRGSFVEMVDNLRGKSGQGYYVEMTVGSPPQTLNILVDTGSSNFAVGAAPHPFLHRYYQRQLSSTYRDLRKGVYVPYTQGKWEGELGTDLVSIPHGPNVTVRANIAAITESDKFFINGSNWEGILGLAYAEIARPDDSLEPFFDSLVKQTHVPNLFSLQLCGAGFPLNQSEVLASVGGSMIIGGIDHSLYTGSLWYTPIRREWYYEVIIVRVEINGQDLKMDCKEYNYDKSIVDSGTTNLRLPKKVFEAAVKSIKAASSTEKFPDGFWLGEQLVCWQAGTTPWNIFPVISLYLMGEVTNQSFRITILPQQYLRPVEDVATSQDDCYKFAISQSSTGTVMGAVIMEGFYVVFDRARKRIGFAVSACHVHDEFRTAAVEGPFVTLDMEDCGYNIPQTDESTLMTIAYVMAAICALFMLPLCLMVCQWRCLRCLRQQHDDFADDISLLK
Procedure, shortened: (§1)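 Enzyme tested across a concentration series, with isoliquiritigenin as the reference drug. Activity is reported as percent inhibition.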

[2] = target: Beta-secretase 1 (Homo sapiens) (UniProt P56817); assay: Inhibition of BACE1 (unknown origin) at 1 to 100 uM using Rh-EVNLDAEFK-Quencher as substrate after 60 mins by fluorescence spectroscopy; procedure, shortened: as §1
[3] = target: Beta-secretase 1 (Homo sapiens) (UniProt P56817); assay: Inhibition of BACE1 (unknown origin) at <100 nM using Rh-EVNLDAEFK-Quencher as substrate after 60 mins by fluorescence spectroscopy; procedure, shortened: as §1
[4] = target: Beta-secretase 1 (Homo sapiens) (UniProt P56817); assay: Inhibition of BACE1 in human SH-SY5Y cells assessed as decrease in amyloid beta (1 to 42) production after 24 hrs by ELISA relative to control; type: cell-based
Procedure, shortened: (§2)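 SH-SY5Y cells were exposed to the compound, and released Aβ40 and Aβ42 were quantified separately as percent of untreated control. Isoliquiritigenin was run in parallel as the reference drug.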

[5] = target: Beta-secretase 1 (Homo sapiens) (UniProt P56817); assay: Inhibition of BACE1 in human SH-SY5Y cells assessed as decrease in amyloid beta (1 to 40) production at 1000 uM after 24 hrs by ELISA relative to control; type: cell-based; procedure, shortened: as §2
[6] = target: Beta-secretase 1 (Homo sapiens) (UniProt P56817); assay: Inhibition of BACE1 in human SH-SY5Y cells assessed as decrease in amyloid beta (1 to 40) production after 24 hrs by ELISA relative to control; type: cell-based; procedure, shortened: as §2
[7] = target: Beta-secretase 1 (Homo sapiens) (UniProt P56817); assay: Inhibition of BACE1 in human SH-SY5Y cells assessed as decrease in amyloid beta (1 to 42) production at 1000 uM after 24 hrs by ELISA relative to control; type: cell-based; procedure, shortened: as §2

inhibition [1]	inhibition [2]	inhibition [3]	inhibition [4]	inhibition [5]	inhibition [6]	inhibition [7]	SMILES
51%	Dose-dependent effect	inactive	–	–	–	–	COc1c(-c2csc(-c3ccc4cc(Cl)ccc4n3)n2)n(C)c(C(=O)NCCO)c([S+](C)[O-])c1=O (stereo not drawn)
42%	Dose-dependent effect	inactive	–	–	–	–	COc1c(-c2csc(-c3ccc4cc(Cl)ccc4n3)n2)n(C)c(C(=O)NCCO)c(SC)c1=O
60%	Dose-dependent effect	inactive	Dose-dependent effect	41%	Dose-dependent effect	49%	COc1c(-c2csc(-c3ccc4cc(Cl)ccc4n3)n2)n(C)c(C(=O)NCCOC(C)=O)c(SC)c1=O
